From ChEMBL document CHEMBL5303300, “EUbOPEN Chemogenomics Library - Multiplex” (2023)
Where “and” joins values, the source holds several entries; their conditions need not be identical. Identical values can stand only once.

Columns and labels:
U2OS = experiment: Multiplex assay against U2OS; assay type: toxicity, cell-based; settings: human, number of replicates 2
How it was run: (§1)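 Values for tubulin, mitochondrial-mass and membrane-permeability phenotypes are per cents of cells with healthy nuclei. These cells were identified by CellPathfinder machine-learning gating of live cells that had been stained at seeding with Hoechst33342, BioTracker Green Microtubule Cytoskeleton Dye, MitoTracker Red and Annexin V Alexa Fluor 680 and imaged on a CQ1 microscope at 37°C and 5% CO2 after compound addition. The gating first set Hoechst high-intensity objects apart from normal cells, then split normal cells into healthy, pyknosed or fragmented nuclei, and pyknosed cells into mitotic or apoptotic.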

HEK-293T = experiment: Multiplex assay against HEK293T; assay type: toxicity, cell-based; settings: human, number of replicates 2; how it was run: as §1
[1] = 12 h, 1 µM, compound concentration 1 uM
[2] = 12 h, 10 µM, compound concentration 10 uM
[3] = 24 h, 1 µM, compound concentration 1 uM
[4] = 24 h, 10 µM, compound concentration 10 uM
[5] = 48 h, 1 µM, compound concentration 1 uM
[6] = 48 h, 10 µM, compound concentration 10 uM

With `N[C@@H]1c2cccnc2[C@H](OC(=O)N2CCC(n3c(=O)[nH]c4ncccc43)CC2)CC[C@H]1c1cccc(F)c1F` [RIMEGEPANT] the “Population Apoptotic (%)” value (U2OS; [1]) was 40% and 54%, the “Population Fragmented Nuclei (%)” value (U2OS; [1]) was 11% and 5% and the “Population Healthy Nuclei (%)” value (U2OS; [1]) was 79% and 84%. The “Population Hoechst High Intensity Objects (%)” value (U2OS; [1]) was 0%, the “Population Membrane Permeable-Phenotype (%)” value (U2OS; [1]) was 0% and 4% and the “Population Mitochondria Different-Phenotype (%)” value (U2OS; [1]) was 0% and 1%. For the same molecule, the “Population Mitotic Cells (%)” value (U2OS; [1]) was 60% and 45%, the “Population Normal (%)” value (U2OS; [1]) was 100% and the “Population Pyknosed Nuclei (%)” value (U2OS; [1]) was 9%. The “Population Tubulin-Different-Phenotype (%)” value (U2OS; [1]) was 90% and 65%, the “Population Apoptotic (%)” value (U2OS; [2]) was 60% and 51% and the “Population Fragmented Nuclei (%)” value (U2OS; [2]) was 0% and 5%. For the same molecule, the “Population Healthy Nuclei (%)” value (U2OS; [2]) was 88% and 83%, the “Population Hoechst High Intensity Objects (%)” value (U2OS; [2]) was 0% and the “Population Membrane Permeable-Phenotype (%)” value (U2OS; [2]) was 0% and 8%. For the same molecule, the “Population Mitochondria Different-Phenotype (%)” value (U2OS; [2]) was 8% and 11%, the “Population Mitotic Cells (%)” value (U2OS; [2]) was 40% and 48% and the “Population Normal (%)” value (U2OS; [2]) was 100%. For the same molecule, the “Population Pyknosed Nuclei (%)” value (U2OS; [2]) was 11% and 10%, the “Population Tubulin-Different-Phenotype (%)” value (U2OS; [2]) was 37% and 34% and the “Population Apoptotic (%)” value (U2OS; [3]) was 50% and 57%. The “Population Fragmented Nuclei (%)” value (U2OS; [3]) was 7% and 3%, the “Population Healthy Nuclei (%)” value (U2OS; [3]) was 82% and 86% and the “Population Hoechst High Intensity Objects (%)” value (U2OS; [3]) was 0%. For the same molecule, the “Population Membrane Permeable-Phenotype (%)” value (U2OS; [3]) was 2% and 4%, the “Population Mitochondria Different-Phenotype (%)” value (U2OS; [3]) was 0% and 2% and the “Population Mitotic Cells (%)” value (U2OS; [3]) was 50% and 42%. For the same molecule, the “Population Normal (%)” value (U2OS; [3]) was 100%, the “Population Pyknosed Nuclei (%)” value (U2OS; [3]) was 10% and 9% and the “Population Tubulin-Different-Phenotype (%)” value (U2OS; [3]) was 87% and 71%. For the same molecule, the “Population Apoptotic (%)” value (U2OS; [4]) was 66% and 76%, the “Population Fragmented Nuclei (%)” value (U2OS; [4]) was 8% and 3% and the “Population Healthy Nuclei (%)” value (U2OS; [4]) was 79% and 89%. The “Population Hoechst High Intensity Objects (%)” value (U2OS; [4]) was 0%, the “Population Membrane Permeable-Phenotype (%)” value (U2OS; [4]) was 0% and 6% and the “Population Mitochondria Different-Phenotype (%)” value (U2OS; [4]) was 10% and 16%. For the same molecule, the “Population Mitotic Cells (%)” value (U2OS; [4]) was 33% and 24%, the “Population Normal (%)” value (U2OS; [4]) was 100% and the “Population Pyknosed Nuclei (%)” value (U2OS; [4]) was 12% and 6%. For the same molecule, the “Population Tubulin-Different-Phenotype (%)” value (U2OS; [4]) was 28% and 27%, the “Population Apoptotic (%)” value (U2OS; [5]) was 61% and 62% and the “Population Fragmented Nuclei (%)” value (U2OS; [5]) was 8% and 3%. For the same molecule, the “Population Healthy Nuclei (%)” value (U2OS; [5]) was 77% and 89%, the “Population Hoechst High Intensity Objects (%)” value (U2OS; [5]) was 0% and the “Population Membrane Permeable-Phenotype (%)” value (U2OS; [5]) was 1%. The “Population Mitochondria Different-Phenotype (%)” value (U2OS; [5]) was 2% and 1%, the “Population Mitotic Cells (%)” value (U2OS; [5]) was 38% and 37% and the “Population Normal (%)” value (U2OS; [5]) was 100%. For the same molecule, the “Population Pyknosed Nuclei (%)” value (U2OS; [5]) was 14% and 7%, the “Population Tubulin-Different-Phenotype (%)” value (U2OS; [5]) was 94% and 84% and the “Population Apoptotic (%)” value (U2OS; [6]) was 53% and 70%. The “Population Fragmented Nuclei (%)” value (U2OS; [6]) was 3%, the “Population Healthy Nuclei (%)” value (U2OS; [6]) was 73% and 86% and the “Population Hoechst High Intensity Objects (%)” value (U2OS; [6]) was 0%. For the same molecule, the “Population Membrane Permeable-Phenotype (%)” value (U2OS; [6]) was 4% and 3%, the “Population Mitochondria Different-Phenotype (%)” value (U2OS; [6]) was 2% and 9% and the “Population Mitotic Cells (%)” value (U2OS; [6]) was 46% and 29%. The “Population Normal (%)” value (U2OS; [6]) was 100%, the “Population Pyknosed Nuclei (%)” value (U2OS; [6]) was 22% and 9% and the “Population Tubulin-Different-Phenotype (%)” value (U2OS; [6]) was 30% and 33%. For the same molecule, the “Population Apoptotic (%)” value (HEK-293T; [1]) was 64% and 44%, the “Population Fragmented Nuclei (%)” value (HEK-293T; [1]) was 4% and 5% and the “Population Healthy Nuclei (%)” value (HEK-293T; [1]) was 78% and 83%. For the same molecule, the “Population Hoechst High Intensity Objects (%)” value (HEK-293T; [1]) was 14% and 10%, the “Population Membrane Permeable-Phenotype (%)” value (HEK-293T; [1]) was 3% and 1% and the “Population Mitochondria Different-Phenotype (%)” value (HEK-293T; [1]) was 18% and 17%. The “Population Mitotic Cells (%)” value (HEK-293T; [1]) was 35% and 55%, the “Population Normal (%)” value (HEK-293T; [1]) was 85% and 89% and the “Population Pyknosed Nuclei (%)” value (HEK-293T; [1]) was 17% and 10%. For the same molecule, the “Population Tubulin-Different-Phenotype (%)” value (HEK-293T; [1]) was 47%, the “Total Cell Count” value (HEK-293T; [1]) was 573 and 694 and the “Population Apoptotic (%)” value (HEK-293T; [2]) was 40% and 46%. For the same molecule, the “Population Fragmented Nuclei (%)” value (HEK-293T; [2]) was 4%, the “Population Healthy Nuclei (%)” value (HEK-293T; [2]) was 83% and 84% and the “Population Hoechst High Intensity Objects (%)” value (HEK-293T; [2]) was 5% and 6%. For the same molecule, the “Population Membrane Permeable-Phenotype (%)” value (HEK-293T; [2]) was 1% and 4%, the “Population Mitochondria Different-Phenotype (%)” value (HEK-293T; [2]) was 49% and 18% and the “Population Mitotic Cells (%)” value (HEK-293T; [2]) was 60% and 53%. For the same molecule, the “Population Normal (%)” value (HEK-293T; [2]) was 94% and 93%, the “Population Pyknosed Nuclei (%)” value (HEK-293T; [2]) was 12% and 11% and the “Population Tubulin-Different-Phenotype (%)” value (HEK-293T; [2]) was 98% and 82%. For the same molecule, the “Total Cell Count” value (HEK-293T; [2]) was 526 and 617, the “Population Apoptotic (%)” value (HEK-293T; [3]) was 56% and 37% and the “Population Fragmented Nuclei (%)” value (HEK-293T; [3]) was 7% and 6%. The “Population Healthy Nuclei (%)” value (HEK-293T; [3]) was 75% and 85%, the “Population Hoechst High Intensity Objects (%)” value (HEK-293T; [3]) was 11% and 8% and the “Population Membrane Permeable-Phenotype (%)” value (HEK-293T; [3]) was 0% and 1%. For the same molecule, the “Population Mitochondria Different-Phenotype (%)” value (HEK-293T; [3]) was 5% and 4%, the “Population Mitotic Cells (%)” value (HEK-293T; [3]) was 43% and 62% and the “Population Normal (%)” value (HEK-293T; [3]) was 88% and 91%. For the same molecule, the “Population Pyknosed Nuclei (%)” value (HEK-293T; [3]) was 17% and 7%, the “Population Tubulin-Different-Phenotype (%)” value (HEK-293T; [3]) was 18% and 20% and the “Total Cell Count” value (HEK-293T; [3]) was 820 and 1035. For the same molecule, the “Population Apoptotic (%)” value (HEK-293T; [4]) was 48% and 36% and the “Population Fragmented Nuclei (%)” value (HEK-293T; [4]) was 9% and 8%.
